ChEMBL document CHEMBL1130129, “Immunologically specific activation of a cephalosporin derivative of mitomycin C by monoclonal antibody beta-lactamase conjugates” (J Med Chem, 1997)

How the values were obtained:
Format in all cases: functional, cell-based
Clone 62 [1] = assay: Inhibitory activity against clone62, a mouse melanoma cell line in presence of Enterobacter cloacae bL
Summary of the method: (§1)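 Adherent cells (4000 or 8000/well, 18 h, 37 °C, IMDM/10% FBS) washed with RPMI/10% FBS. Exposed 1 h at 37 °C to graded compound concentrations together with purified E. cloacae β-lactamase (10 µg/mL), then washed and cultured 18 h. [3H]thymidine pulse at 1 µCi/well (18 h or 6 h by seeding density). IC50 is 50% incorporation relative to untreated controls; five independent experiments.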

Clone 62 [2] = assay: Inhibitory activity against clone62, a mouse melanoma cell line in absence of Enterobacter cloacae bL
Summary of the method: (§2)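 Cells plated at 4000 or 8000/well in IMDM with 10% FBS, left to adhere 18 h at 37 °C, then washed with RPMI/10% FBS. Compound exposure 1 h at 37 °C with no enzyme, followed by IMDM wash and 18 h culture. [3H]thymidine pulse at 1 µCi/well (18 h at 4000 cells/well, 6 h at 8000). IC50 is the concentration giving 50% incorporation versus untreated cells; mean of five experiments.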

H2987 cell line [3] = assay: Inhibitory activity against H2987, human lung adenocarcinoma cell line in presence of Enterobacter cloacae bL; summary of the method: as §1
H2987 cell line [4] = assay: Inhibitory activity against H2987, human lung adenocarcinoma cell line in absence of Enterobacter cloacae bL; summary of the method: as §2

SMILES | IC50 (Clone 62 [1]) [nM] | IC50 (Clone 62 [2]) [nM] | IC50 (H2987 cell line [3]) [nM] | IC50 (H2987 cell line [4]) [nM]
CO[C@@]12[C@H](COC(N)=O)C3=C(C(=O)C(C)=C(NCC4=C(C(=O)O)N5C(=O)[C@@H](NC(=O)Cc6ccccc6)[C@H]5SC4)C3=O)N1C[C@@H]1N[C@@H]12 | 1400 | 3500 | 2800 | 10400
CO[C@@]12[C@H](COC(N)=O)C3=C(C(=O)C(C)=C(NCC4=C(C(=O)O)N5C(=O)[C@@H](NC(=O)CCCC(=O)O)[C@H]5SC4)C3=O)N1C[C@@H]1N[C@@H]12 | 3000 | 30100 | 1200 | 26400
CO[C@@]12[C@H](COC(N)=O)C3=C(C(=O)C(C)=C(N)C3=O)N1C[C@@H]1N[C@@H]12 [MITOMYCIN] | – | 1500 | – | 1600
